By MIC is commonly meant the lowest concentration that inhibits growth of the organism. The CC50 is the concentration at which the toxic effect on the cells reaches its halfway point. Low readings indicate harm at low concentration, high ones better tolerance by the cells.

Series [1] concerns Mycobacterium tuberculosis. Nature of the series: Antimicrobial activity against Mycobacterium tuberculosis 37892293 after 16 to 20 hrs by two-fold microdilution broth method. Type of series: functional. For orientation: In broth dilution the organism is exposed to a series of concentrations in liquid medium.
Series [2] relates to Mycobacterium tuberculosis. Nature of the series: Antimicrobial activity against Mycobacterium tuberculosis 3688023 after 16 to 20 hrs by two-fold microdilution broth method. Type of series: functional.
The test system of series [3] is Mycobacterium tuberculosis. Nature of the series: Antimicrobial activity against Mycobacterium tuberculosis H37Rv after 16 to 20 hrs by two-fold microdilution broth method. It is filed as functional.
Series [4] in a line: Inhibition of Acinetobacter calcoaceticus recombinant BPL using 3H-biotin as substrate after 10 mins by liquid scintillation counting analysis. The conditions noted are these: read-out: Ki(app). In a few lines:
(§1)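 In vitro biotinylation assay measuring radiolabeled biotin incorporation onto an acceptor protein by each recombinant BPL, run at varying inhibitor concentrations. Apparent Ki was fitted with the Morrison tight-binding equation, accounting for the BPL concentration in the assay. It was then extrapolated using each enzyme's apparent K_M for biotin, assuming inhibition competitive with biotin.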

For a further series, the system named is Enterococcus faecium. The series can be described thus: Antimicrobial activity against Enterococcus faecium after 16 to 20 hrs by two-fold microdilution broth method. It is filed as functional.
Series [5] can be described thus: Inhibition of Mycobacterium tuberculosis recombinant BPL using 3H-biotin as substrate after 10 mins by liquid scintillation counting analysis. The conditions noted are these: read-out: Ki(app). In a few lines: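 Recombinant BPL activity was measured as radiolabelled biotin incorporated onto an acceptor protein, across a range of inhibitor concentrations. Apparent Ki came from the Morrison tight-binding equation, because Ki values lay within 10-fold of the BPL concentration used. Binding was treated as competitive with biotin, so values were extrapolated using the apparent KM for biotin.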

In another series the test system is Escherichia coli. The series can be described thus: Antimicrobial activity against Escherichia coli ATCC 25922 after 16 to 20 hrs by two-fold microdilution broth method. Type of series: functional.
The next series concerns Staphylococcus. The series can be described thus: Antimicrobial activity against coagulase-negative Staphylococcus after 16 to 20 hrs by two-fold microdilution broth method. It is filed as functional.
Series [6] is described as follows: Inhibition of Staphylococcus aureus recombinant BPL using 3H-biotin as substrate after 10 mins by liquid scintillation counting analysis. The conditions noted are these: read-out: Ki(app). In a few lines:
as §1

The subject of the next series is Enterococcus faecalis. The series can be described thus: Antimicrobial activity against Enterococcus faecalis after 16 to 20 hrs by two-fold microdilution broth method. It is filed as functional.
The test system of series [7] is Staphylococcus aureus. Nature of the series: Antimicrobial activity against methicillin-resistant Staphylococcus aureus after 16 to 20 hrs by two-fold microdilution broth method. It is filed as functional.
The subject of series [8] is Staphylococcus aureus. Nature of the series: Competitive inhibition of Staphylococcus aureus recombinant BPL using 3H-biotin as substrate by Lineweaver-Burk plot analysis. The procedure, abridged: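 S. aureus BPL biotinylation with ³H-biotin: enzyme velocity measured across varying biotin concentrations at inhibitor 0, 20, 100 and 200 nM. Double-reciprocal Lineweaver–Burk plots of 1/velocity vs 1/biotin were used to define the inhibition mode, with K_M and V_max compared across inhibitor levels. Points are mean ± SEM of three replicates.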

In series [9] the test system is Staphylococcus aureus. The series can be described thus: Antimicrobial activity against methicillin-sensitive Staphylococcus aureus after 16 to 20 hrs by two-fold microdilution broth method. Type of series: functional.
Series [10] in a line: Cytotoxicity against human HepG2 cells after 24 to 48 hrs by WST-1 assay. It is filed as cell-based.
Series [11] is described as follows: Inhibition of Klebsiella pneumonia recombinant BPL using 3H-biotin as substrate after 10 mins by liquid scintillation counting analysis. Details: species or system Klebsiella pneumoniae. The conditions noted are these: read-out: Ki(app). The procedure, abridged: as §1

Each structure is given as a SMILES string. ≈ marks a conversion by molar mass, not a printed value. Calls of active or inactive are those of the source. The calls are words filed in the database; no cut-off is given here.

Consider `Nc1ncnc2c1ncn2[C@@H]1O[C@H](CNS(=O)(=O)NC(=O)CCCC[C@@H]2SC[C@@H]3NC(=O)N[C@@H]32)[C@@H](O)[C@H]1O`, for which the MIC in series [1], in series [2] and in series [3] was 0.1 µg/mL (≈ 0.175 µM) throughout.
`Nc1ncnc2c1ncn2[C@@H]1O[C@H](COP(=O)(O)OCCCCC[C@@H]2SC[C@@H]3NC(=O)N[C@@H]32)[C@@H](O)[C@H]1O`: the Ki in series [4] was 461 nM; in series [5], 52 nM; in series [6], 18 nM; in series [11], 482 nM. In addition, the MIC is above 128 µg/mL in the series with Enterococcus faecium; 2.5 µg/mL (≈ 4.47 µM) in series [1]; above 128 µg/mL in the series on Escherichia coli; 0.5 µg/mL (≈ 0.894 µM) in series [2]; 1 µg/mL (≈ 1.79 µM) in the series on Staphylococcus; above 128 µg/mL against Enterococcus faecalis. The values for the MIC (in the series with Staphylococcus aureus [7]; against Staphylococcus aureus [9]; in series [3]) were 2 µg/mL (≈ 3.57 µM), 2 µg/mL (≈ 3.57 µM) and 2.5 µg/mL (≈ 4.47 µM), respectively. Also, the inhibition entry in the series with Staphylococcus aureus [8] is “Active”. Also, in series [10], the CC50 is above 200 µg/mL.

The values above are taken from ChEMBL document CHEMBL3421591, “Improved Synthesis of Biotinol-5'-AMP: Implications for Antibacterial Discovery” (ACS Med Chem Lett, 2015).
